# Rows were chosen to be rich in hits. Some 2.1% of all compounds tested hit in one or more screens of this group.
# PGE2 EP2 inh: blocks the human prostaglandin E2 receptor EP2; P43116; C6 glioma cells expressing human EP2, cAMP TR-FRET; cells stimulated with saturating PGE2; inhibition, % at 25 µM; hit rate 0.52% among 260,000; AID 1422;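 active = percent inhibition above 40 after rounding to a whole number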;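 note: rat C6 glioma host cells with rolipram phosphodiesterase inhibitor present; the protocol text gives 20 µM as final concentration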
# Target sequence (P43116 whole entry, looked up): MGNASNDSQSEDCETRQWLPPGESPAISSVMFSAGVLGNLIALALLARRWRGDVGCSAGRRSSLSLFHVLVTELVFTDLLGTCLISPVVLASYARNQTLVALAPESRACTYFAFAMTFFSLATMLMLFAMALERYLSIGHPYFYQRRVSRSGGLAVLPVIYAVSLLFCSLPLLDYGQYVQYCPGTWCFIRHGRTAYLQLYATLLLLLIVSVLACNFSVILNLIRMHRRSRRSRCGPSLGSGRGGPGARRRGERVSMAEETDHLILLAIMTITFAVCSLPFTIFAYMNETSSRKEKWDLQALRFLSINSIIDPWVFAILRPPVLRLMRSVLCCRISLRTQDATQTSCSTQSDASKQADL
# hK5 inh: blocks human kallikrein 5 protease activity; AID 873; hit rate 0.59% among 210,000; Q9Y337; inhibition, % at 5 µM; recombinant hK5, fluorogenic AMC substrate cleavage;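 active = inhibition of 40% or more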
# Target sequence (Q9Y337 67-293 limits assumed): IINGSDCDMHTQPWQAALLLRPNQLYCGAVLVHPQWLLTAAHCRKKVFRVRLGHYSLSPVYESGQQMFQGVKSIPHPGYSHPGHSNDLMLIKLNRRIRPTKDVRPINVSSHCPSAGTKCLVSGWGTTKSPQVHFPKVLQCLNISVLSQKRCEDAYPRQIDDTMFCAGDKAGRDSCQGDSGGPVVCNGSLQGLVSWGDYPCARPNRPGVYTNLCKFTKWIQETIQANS
# FXIa inh: factor XIa (human) inhibition. P03951. purified FXIa, Boc-Glu-Ala-Arg-AMC fluorogenic substrate. inhibition, % at 5 µM. hit rate 0.14% among 220,000;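 active = inhibition of at least 40%; inactive = inhibition below 40%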;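 note: fluorescence of freed AMC excited at 355 nm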
# FXIIa inh 1536: inhibitors of human coagulation factor XIIa; purified FXIIa, Boc-QGR-AMC fluorogenic substrate, 2 h; inhibition, % at 5 µM; hit rate 0.3% among 220,000; in the data active = inhibition above about 40%
# EP2 mod: EP2 receptor (human) modulation; P43116; EP2-expressing cells, cAMP HTRF FRET, PGE2 co-stimulation; induction, % at 25 µM; hit rate 0.83% among 260,000;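 active = compounds whose cAMP rise, as percent of the full-agonist control response, exceeds 60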;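 note: rat C6 glioma line stably carrying human EP2 under a CMV promoter; the protocol text gives 20 µM as final concentration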
# Thrombin inh: inhibitors of human thrombin | hit rate 0.26% among 220,000 | alpha-thrombin, Boc-VPR-AMC fluorogenic substrate cleavage | P00734 | inhibition, % at 5 µM;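 active = inhibition at or above 40%; inactive = inhibition below 40%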
#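 System: Human alpha-thrombin protein | Medium: pH 7.5 Tris (50 mM) with NaCl 150 mM, Tween 20 0.05% | Times: Enzyme reaction carried out at room temperature | Detection: AMC fluorescence, 355/460 nm | Evaluation: Percent inhibition scaled between no-compound controls and no-enzyme blanks | Benchmarks: Enzyme without compound as high, wells lacking enzyme as low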
# Numbers stand for hits; 0 = inactive; - = no result shown.
SMILES,PGE2 EP2 inh,hK5 inh,FXIa inh,FXIIa inh 1536,EP2 mod,Thrombin inh
CCOc1ccc(NC(=O)CN2C(=O)/C(=C3\SC(=S)N(C4CCS(=O)(=O)C4)C3=O)c3ccccc32)cc1 (stereo not given),0,0,52.6,0,0,0
Cn1c(NCCc2ccccc2)cc(=O)n(C)c1=O,0,0,0,77,0,0
Cc1cc(C)c2c(NCc3cccs3)n[nH]c2n1,0,-,-,-,0,-
Cc1cc(C)nc(NS(=O)(=O)c2ccc(NC(=O)C3CC(=O)N(c4ccccc4)C3)cc2)n1 (stereo not given),0,60,0,0,0,0
c1ccc(CSc2ccc(-c3ccccn3)nn2)nc1,0,0,0,0,0,0
CC1=NNC(=S)NCCCN2CCN(CCCNC(=S)NN=C(C)C=NNC(=S)NCCCN3CCN(CCCNC(=S)NN=C1)CC3)CC2,45,-,-,-,0,-
COC(=O)c1ccc(NC(=O)CC2C(=O)N(C)C(=S)N2Cc2ccc(S(N)(=O)=O)cc2)cc1 (stereo not given),0,54,0,0,0,0
CSc1nnc(-c2cc(-c3ccc(C)cc3)nc3ccccc23)o1,0,0,0,0,0,0
CNC(=S)N1CCC(c2nc3ccccc3o2)CC1,0,-,-,-,0,-
CCc1cc2cc3c(cc2nc1SCC(=O)N1CCc2ccccc2C1)OCO3,0,-,-,-,0,-
CCOC(=O)Cn1c(=NC(=O)C2CC2)sc2c(C)cc(C)cc21,0,41,0,0,0,0
COc1cccc(C(=O)N2CCSC2=S)c1,0,48.0,0,0,0,0
CC1(C)CC(=O)C(C=NCCN2CCN(C(=O)CCl)CC2)=C(O)C1,0,0,0,0,0,0
CCOc1nc(-c2ccccc2Cl)nc2ccccc12,0,0,0,0,0,0
Cc1cc(OC(C)C)ccc1/C(O)=C1/C(=O)C(=O)N(CCCN(C)C)C1c1ccncc1 (stereo not given),0,-,-,-,0,-
CC(=O)C1=C(S(=O)(=O)c2ccc(C)cc2)CS(=O)(=O)C1,97,0,0,0,0,0
Cc1n[nH]c(=S)c2nn(-c3ccccc3)c(C)c12,-,0,0,0,0,0
CC1Cc2ccccc2N1C(=O)c1cc2nc(-c3ccco3)cc(C(F)(F)F)n2n1 (stereo not given),0,-,-,-,72,-
O=C(NCc1ccc(F)cc1)c1cc2ccccn2n1,0,0,0,0,0,0
C=CCn1c2cc(C)sc2c2cnn(Cc3ccccc3F)c(=O)c21,-,-,-,-,63,-
CC(=O)Nc1cccc(NC(=O)CSc2ncc(-c3ccc(Cl)cc3)n2Cc2ccco2)c1,41.4,0,0,0,0,0
COc1cccc(-c2nc3ccccc3c(=O)o2)c1,0,0,0,0,0,65
COC(=O)c1c(-c2ccc(F)cc2)csc1NC(=O)c1ccco1,0,0,0,0,0,0
CCCCCOc1ccc(C(=O)NC(C(=O)O)C(C)C)cc1 (stereo not given),0,41,0,0,0,0
Cc1ccc(C)c2c1cc(C)c1nnc(SCC(=O)Nc3cccc(F)c3)n12,0,-,-,-,0,-
SMILES,PGE2 EP2 inh,hK5 inh,FXIa inh,FXIIa inh 1536,EP2 mod,Thrombin inh
Cc1cc(N=Nc2c(O)c3ccccc3[nH]c2=O)ccc1N=Nc1ccc(C(=O)N(C)C)cc1,0,0,0,0,0,0
COc1ccc(N2C(=O)CSC2c2cccc(OC)c2OC)cc1 (stereo not given),0,0,0,0,0,42.3
CCC(=O)OCCCNC(=O)c1cc2ccccc2oc1=O,0,-,-,-,0,-
CC(=O)Nc1nnc(SCC(=O)c2ccc3c(c2)Cc2ccccc2-3)s1,0,0,0,0,61,0
Cc1ccc2cc(CN(Cc3ccco3)Cc3nnnn3C3CCCCC3)c(=O)[nH]c2c1C,0,-,-,-,70,-
CCOC(=O)C1CCCN(c2c(NCCCN(C)c3ccccc3)c(=O)c2=O)C1 (stereo not given),0,42,0,0,0,0
COc1ccc(NC(=O)CC2C(=O)N(C)C(=S)N2Cc2ccncc2)cc1 (stereo not given),0,0,0,0,0,0
O=C1CC(Sc2ccc(Cl)cc2)C(=O)N1c1ccc2c(c1)OCCO2 (stereo not given),0,53.1,43.9,0,0,0
Cc1ccc(NC(=O)C2C(=O)NC3(C)CC2c2ccccc2O3)c(C)c1 (stereo not given),0,-,-,-,0,-
COCCn1c(N)c(C(=S)NC(=O)c2cccs2)c(=O)[nH]c1=O,0,90,0,0,0,0
CCOC(=O)C1=C(C)NC2=C(C(=O)c3ccccc32)C1c1ccc2ccccc2c1 (stereo not given),0,-,-,-,0,-
CCOC(=O)c1sc(NC(=O)CCSC)nc1C,0,0,0,0,0,0
CC1(c2ccccc2)CC(C)(C)N2C(=O)C3(C(C#N)=C(N)Oc4cc(O)ccc43)c3cccc1c32 (stereo not given),0,0,0,0,62,0
Cc1nn(CC(=O)N(C(C)C)C(C)C)c(=O)c2cc3occc3n12,-,-,-,-,0,-
O=C1c2[nH]nc(-c3ccccc3O)c2C(c2ccccc2F)N1Cc1ccco1 (stereo not given),0,40.8,0,0,0,0
CN(C)C(CNC(=O)CSc1nnc(-c2ccco2)o1)c1ccccc1 (stereo not given),0,74,0,0,0,0
COc1ccc2[nH]c3c(N4CCc5ccccc5C4)ncnc3c2c1,0,0,0,0,0,0
Cc1cc(C)c2nc(SCC(=O)Nc3nc(C)c(C)s3)cc(C)c2c1,0,-,-,-,61.2,-
O=C1c2[nH]nc(-c3ccccc3O)c2C(c2ccccc2)N1Cc1ccco1 (stereo not given),0,0,0,0,0,0
CC(C)(C)NC(=O)C(=O)NNC(=O)c1cccs1,0,-,-,-,0,-
CCN(CC)C(=O)Cn1cc(C(=O)C(=O)NCCCn2ccnc2)c2ccccc21,0,0,0,0,0,94.6
Cn1c(=O)c2c(nc(SCC(=O)N3c4ccccc4CCc4ccccc43)n2C)n(C)c1=O,0,0,0,0,0,0
Cc1ccc(C)c2nc(SCC(=O)NC3CCCCC3)c(C#N)cc12,0,-,-,-,0,-
O=C(O)[C@H]1CCCC[C@@H]1c1c2ccc(=O)c(O)c-2oc2c(O)c(O)ccc12,41.7,-,-,-,0,-
COc1ccccc1C(=O)NNC(=O)c1ccc(F)cc1,0,61,0,0,0,0
O=C(Nc1cccc(C(=O)N2CCOCC2)c1)C1OCOc2ccccc21 (stereo not given),0,-,-,-,0,-
Cc1ccc(C)c2[nH]c(=O)c(C(c3nnnn3CCc3ccccc3)N3CCOCC3)cc12 (stereo not given),0,0,0,0,0,0
CC(NC(=O)Cc1ccccc1)C(c1ccccc1)N1CCOCC1 (stereo not given),0,0,0,0,0,-
Cc1cc(C)nc(NC(=O)c2ccc([N+](=O)[O-])o2)n1,0,0,0,0,0,0
